Data published in ChEMBL document CHEMBL3232757, “Structure-activity relationships for withanolides as inducers of the cellular heat-shock response” (J Med Chem, 2014).
Peptide text beside a SMILES is read from it. * marks the point of attachment. Cbz = O=C(OCc1ccccc1)*

Key:
[1] = Cytotoxicity against human NCI-H929 cells after 3 days by Alamar blue assay; format: functional, cell-based; settings: NCI-H929, 72 h
[2] = molecular target: Heat shock 70 kDa protein 6 (Homo sapiens) (UniProt P17066); test: Induction of […] (unknown origin)-mediated heat shock response expressed in human 293T cells coexpressing GFP assessed as heat shock index after overnight incubation by luciferase reporter gene assay relative to control; format: cell-based
Summary of the method: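 293T cells transduced with a lentiviral EGFP–firefly luciferase fusion under HSP70B′ promoter elements, enriched by heat shock (42 °C, 1 h) plus FACS, then reverse-sorted to remove constitutive expressers. Cells in DMEM/10% FBS were seeded at 20 000/well and given serial dilutions next day, quadruplicate wells, overnight. Read by Steady-Glo luminescence. Index = [Log2(treated/control)]/concentration (μM) at maximal response.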

[3] = Cytotoxicity against human CHP100 cells assessed as inhibition of cell survival at 4 uM after 24 hrs by MTT assay relative to control; format: functional; settings: CHP100, 24 h
[4] = Cytotoxicity against human CHP100 cells assessed as inhibition of cell survival after 24 hrs by MTT assay; format: functional, cell-based; settings: CHP100, 24 h

Chain of Heat shock 70 kDa protein 6 (Homo sapiens) (P17066 whole entry, the tested form may be a part): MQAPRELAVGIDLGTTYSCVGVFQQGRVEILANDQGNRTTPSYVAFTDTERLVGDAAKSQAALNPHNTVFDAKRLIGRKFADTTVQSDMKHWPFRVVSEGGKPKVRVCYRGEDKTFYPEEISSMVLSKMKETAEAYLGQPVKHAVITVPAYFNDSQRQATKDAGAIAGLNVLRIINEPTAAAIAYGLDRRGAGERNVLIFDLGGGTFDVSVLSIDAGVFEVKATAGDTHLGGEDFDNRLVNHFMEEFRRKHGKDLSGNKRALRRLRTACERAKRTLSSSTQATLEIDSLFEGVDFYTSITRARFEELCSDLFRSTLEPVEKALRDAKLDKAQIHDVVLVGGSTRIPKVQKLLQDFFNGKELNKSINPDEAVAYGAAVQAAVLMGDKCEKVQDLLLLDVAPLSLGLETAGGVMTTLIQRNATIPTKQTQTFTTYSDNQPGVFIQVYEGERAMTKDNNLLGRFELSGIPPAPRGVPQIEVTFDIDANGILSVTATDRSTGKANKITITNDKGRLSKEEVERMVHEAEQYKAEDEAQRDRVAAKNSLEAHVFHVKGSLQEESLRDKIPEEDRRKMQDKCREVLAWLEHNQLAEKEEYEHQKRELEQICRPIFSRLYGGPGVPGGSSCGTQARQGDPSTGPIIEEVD

Structure (SMILES)	fold change (FC) [2]	IC50 [1] [nM]	inhibition at 4 µM [3] [%]	IC50 [4] [nM]	Activity [2]
CC1=C(CO)C(=O)O[C@@H]([C@@H](C)[C@H]2CC[C@H]3[C@@H]4CC=C5C[C@@H](O)C[C@H](O)[C@]5(C)[C@H]4CC[C@]23C)C1	0	4960			
CC1=C(CO)C(=O)O[C@@H]([C@@H](C)[C@H]2CC[C@H]3[C@@H]4C[C@H]5O[C@]56[C@@H](O)CCC(=O)[C@]6(C)[C@H]4CC[C@]23C)C1	0	> 10000			
CC1=C(CO)C(=O)O[C@@H]([C@@H](C)[C@H]2CC[C@H]3[C@@H]4C[C@H]5O[C@]56[C@@H](O)[C@@H](O)CC(=O)[C@]6(C)[C@H]4CC[C@]23C)C1 [VISCOSALACTONE B]	0	> 10000			
CC(=O)OCC1=C(C)C[C@H]([C@@H](C)[C@H]2CC[C@H]3[C@@H]4C[C@H]5O[C@]56[C@@H](O)C=CC(=O)[C@]6(C)[C@H]4CC[C@]23C)OC1=O	3.81	250	> 80	230	Dose-dependent effect
CC1=C(CO)C(=O)O[C@@H]([C@@H](C)[C@H]2CC[C@H]3[C@@H]4CC=C5[C@@H](O)C=CC(=O)[C@]5(C)[C@H]4CC[C@]23C)C1	0	5090			
CC1=C(CO)C(=O)OC([C@@H](C)C2CCC3C4C(CC[C@@]32C)[C@@]2(C)C(=O)C=CC[C@]2(O)[C@H]2O[C@@H]42)C1 (some centres undefined)	0	> 10000			
CC1=C(CO)C(=O)O[C@@H]([C@@H](C)[C@H]2CC[C@H]3[C@@H]4C[C@H]5O[C@]56[C@@H](O)[C@@H](OS(=O)(=O)O)CC(=O)[C@]6(C)[C@H]4CC[C@]23C)C1	0	5250			
CC1=C(CO)C(=O)O[C@@H]([C@@H](C)[C@H]2CC[C@H]3[C@@H]4C[C@@H](O)[C@@]5(O)CC=CC(=O)[C@]5(C)[C@H]4CC[C@]23C)C1 [JABOROSALACTONE D]	0	> 10000			
CC1=C(CO)C(=O)O[C@@H]([C@@H](C)[C@H]2CC[C@H]3[C@@H]4C[C@H]5O[C@]56[C@@H](O)C=CC(=O)[C@]6(C)[C@H]4C[C@@H](O)[C@]23C)C1	0	4300			
CC1=C(C)C(=O)O[C@@H]([C@@H](C)[C@H]2CC[C@H]3[C@@H]4C[C@H]5O[C@]56[C@@H](O)C=CC(=O)[C@]6(C)[C@H]4CC[C@]23C)C1	0.52	880	> 80	640	
CC1=C(CO)C(=O)O[C@@H]([C@@H](C)[C@H]2CC[C@H]3[C@@H]4C[C@H](O)[C@]5(O)[C@@H](O)C=CC(=O)[C@]5(C)[C@H]4CC[C@]23C)C1	0	> 10000			
CC(=O)O[C@@H]1C=CC(=O)[C@]2(C)[C@H]3CC[C@]4(C)[C@@H]([C@H](C)[C@H]5CC(C)=C(CO)C(=O)O5)CC[C@H]4[C@@H]3C[C@H]3O[C@]132	1.64	250	> 80	830	
CC1=C(CO)C(=O)O[C@@H]([C@@H](C)[C@H]2CC[C@H]3[C@@H]4C[C@H]5O[C@]56C(=O)C=CC(=O)[C@]6(C)[C@H]4CC[C@]23C)C1	0.79	1160			
CC1=C(C)C(=O)O[C@@H]([C@](C)(O)[C@H]2CC[C@H]3[C@@H]4[C@@H]5O[C@@H]5[C@@]5(O)CC=CC(=O)[C@]5(C)[C@H]4CC[C@]23C)C1 [WITHANOLIDE A]	0	> 10000			
CC1=C(CO)C(=O)O[C@@H]([C@@H](C)[C@H]2CC[C@H]3[C@@H]4C[C@H]5O[C@]56[C@H](O)C=CC(=O)[C@]6(C)[C@H]4CC[C@]23C)C1	1.68	280	> 80	930	

Second part, led by results:

fold change (FC) [2]	Structure (SMILES)	IC50 [1] [nM]	inhibition at 4 µM [3] [%]	IC50 [4] [nM]	Activity [2]
0	CC1=C(COS(=O)(=O)O)C(=O)O[C@@H]([C@@H](C)[C@H]2CC[C@H]3[C@@H]4C[C@H]5O[C@]56[C@@H](OS(=O)(=O)O)C=CC(=O)[C@]6(C)[C@H]4CC[C@]23C)C1	> 10000			
0.2	CC1=C(COS(=O)(=O)O)C(=O)O[C@@H]([C@@H](C)[C@H]2CC[C@H]3[C@@H]4C[C@H]5O[C@]56[C@@H](O)C=CC(=O)[C@]6(C)[C@H]4CC[C@]23C)C1	3320			
0.59	CC1=C(CO)C(=O)O[C@@H]([C@@H](C)[C@H]2CC[C@H]3[C@@H]4C[C@H]5O[C@]56[C@@H](O)[C@H](n5ccc(=O)[nH]c5=O)CC(=O)[C@]6(C)[C@H]4CC[C@]23C)C1	540	> 80	960	
0.36	CC(=O)OCC1=C(C)C[C@H]([C@@H](C)[C@H]2CC[C@H]3[C@@H]4C[C@H]5O[C@]56[C@@H](O)[C@@H](OS(=O)(=O)O)CC(=O)[C@]6(C)[C@H]4CC[C@]23C)OC1=O	1120	> 80	730	
1.65	CC(=O)OCC1=C(C)C[C@H]([C@@H](C)[C@H]2C[C@@H](OC(C)=O)[C@H]3[C@@H]4C[C@H]5O[C@]56[C@@H](OC(C)=O)C=CC(=O)[C@]6(C)[C@H]4CC[C@@]32C)OC1=O	240	> 80	310	
1.73	CC(=O)O[C@H]1C=CC(=O)[C@]2(C)[C@H]3CC[C@]4(C)[C@@H]([C@H](C)[C@H]5CC(C)=C(CO)C(=O)O5)CC[C@H]4[C@@H]3C[C@H]3O[C@]132	250	> 80	780	
0	CC(=O)OCC1=C(C)C[C@H]([C@@H](C)[C@H]2CC[C@H]3[C@@H]4C[C@@H](OC(C)=O)[C@@]5(O)CC=CC(=O)[C@]5(C)[C@H]4CC[C@]23C)OC1=O	> 10000			
0	CC(=O)OCC1=C(C)C[C@H]([C@@H](C)[C@H]2CC[C@H]3[C@@H]4[C@@H]5O[C@@H]5[C@@]5(O)CC=CC(=O)[C@]5(C)[C@H]4CC[C@]23C)OC1=O	> 10000			
1.53	CC(=O)O[C@H]1C=CC(=O)[C@]2(C)[C@H]3CC[C@]4(C)[C@@H]([C@H](C)[C@H]5CC(C)=C(C)C(=O)O5)CC[C@H]4[C@@H]3C[C@H]3O[C@]132	430	> 80	760	
3.31	CC(=O)OCC1=C(C)C[C@H]([C@@H](C)[C@H]2CC[C@H]3[C@@H]4C[C@H]5O[C@]56[C@@H](OC(C)=O)C=CC(=O)[C@]6(C)[C@H]4C[C@@H](OC(C)=O)[C@]23C)OC1=O	180	> 80	280	Dose-dependent effect
0.71	CC(C)C[C@@H](C=O)NC(=O)[C@H](CC(C)C)NC(=O)[C@H](CC(C)C)NC(=O)OCc1ccccc1 [MG-132] (Cbz-Leu-Leu-Leu-aldehyde)	170			
0	CC1=C(CO)C(=O)O[C@@H]([C@@H](C)[C@H]2CC[C@H]3[C@@H]4C[C@H]5O[C@]56[C@@H](O)[C@@H](n5cnc7c(N)ncnc75)CC(=O)[C@]6(C)[C@H]4CC[C@]23C)C1	610			
0.9	CC(=O)OCC1=C(C)C[C@H]([C@@H](C)[C@H]2CC[C@H]3[C@@H]4CC=C5C(OC(C)=O)C=CC(=O)[C@]5(C)[C@H]4CC[C@]23C)OC1=O (single isomer, unassigned)	1630	> 80	530	
0.78	CC(=O)OCC1=C(C)C[C@H]([C@@H](C)[C@H]2CC[C@H]3[C@@H]4C[C@H]5O[C@]56[C@@H](OC(C)=O)[C@@H](OS(=O)(=O)O)CC(=O)[C@]6(C)[C@H]4CC[C@]23C)OC1=O	1040	> 80	390	
0	CC1=C(CO)C(=O)O[C@@H]([C@@H](C)[C@H]2C[C@@H](O)[C@H]3[C@@H]4C[C@H]5O[C@]56[C@@H](O)C=CC(=O)[C@]6(C)[C@H]4CC[C@@]32C)C1	3830			
0.92	CC(=O)OCC1=C(C)C[C@H]([C@@H](C)[C@H]2CC[C@H]3[C@@H]4C[C@H]5O[C@]56C(=O)C=CC(=O)[C@]6(C)[C@H]4CC[C@]23C)OC1=O	460	> 80	390	
0	CCCCO[C@H]1CC(=O)[C@]2(C)[C@H]3CC[C@]4(C)[C@@H]([C@H](C)[C@H]5CC(C)=C(CO)C(=O)O5)CC[C@H]4[C@@H]3C[C@H]3O[C@]32[C@H]1O	8740			
0.74	CC(=O)OCC1=C(C)C[C@H]([C@@H](C)[C@H]2CC[C@H]3[C@@H]4C[C@H](OC(C)=O)[C@]5(O)[C@@H](OC(C)=O)C=CC(=O)[C@]5(C)[C@H]4CC[C@]23C)OC1=O	2290			
